{"source": "ChEMBL document CHEMBL4028903", "about": "(J Med Chem, 2017)", "key": {"[1]": {"assay": "Oral bioavailability in rat at 10 mg/kg administered via gavage by LC-MS/MS analysis", "format": "ADME, organism-based", "conditions": "in vivo", "in_short": "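Rats were dosed IV as a solution in 75% PEG300:25% D5W, or orally as a suspension in 0.5% methylcellulose, 0.5% Tween80 and 99% water.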"}, "[2]": {"test_system": "Rattus norvegicus", "assay": "In vivo agonist activity at FXR in po dosed Sprague-Dawley rat assessed as induction of BSEP mRNA level in liver administered as single dose after 7 hrs post dose by qPCR analysis", "format": "functional, organism-based"}, "[3]": {"test_system": "Rattus norvegicus", "assay": "In vivo agonist activity at FXR in Sprague-Dawley rat assessed as induction of BSEP mRNA level in liver at >0.1 mg/kg, po qd for 14 days measured 7 hrs post last dose on day 14 by qPCR analysis", "format": "functional, organism-based"}, "[4]": {"test_system": "Rattus norvegicus", "assay": "In vivo agonist activity at FXR in Sprague-Dawley rat assessed as induction of SHP mRNA level in ileum at 0.01 mg/kg, po qd for 14 days measured 7 hrs post last dose on day 14 by qPCR analysis", "format": "functional, organism-based"}, "[5]": {"test_system": "Rattus norvegicus", "assay": "In vivo agonist activity at FXR in po dosed Sprague-Dawley rat assessed as induction of FGF15 mRNA level in ileum administered once daily for 14 days measured 7 hrs post last dose on day 14 by qPCR analysis", "format": "functional"}, "[6]": {"assay": "Drug uptake in Sprague-Dawley rat plasma at 0.1 mg/kg, po qd administered via gavage measured 7 hrs post last dose on day 14 by LC-MS/MS analysis", "format": "ADME, organism-based"}, "[7]": {"assay": "Drug uptake in Sprague-Dawley rat liver at 0.1 mg/kg, po qd administered via gavage measured 1 hr post last dose on day 14 by LC-MS/MS analysis", "format": "ADME, organism-based", "conditions": "read-out: Drug uptake", "in_short": "(§1)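 Drug concentration in liver was quantified from tissue homogenates, so these are total levels. Unbound liver concentration was not determined.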"}, "[8]": {"assay": "Drug uptake in Sprague-Dawley rat plasma at 0.1 mg/kg, po qd administered via gavage measured 1 hr post last dose on day 14 by LC-MS/MS analysis", "format": "ADME, organism-based"}, "[9]": {"assay": "Drug uptake in Sprague-Dawley rat liver at 0.03 mg/kg, po qd administered via gavage measured 7 hrs post last dose on day 14 by LC-MS/MS analysis", "format": "ADME, organism-based", "conditions": "read-out: Drug uptake", "in_short": "as §1"}, "[10]": {"assay": "Drug uptake in Sprague-Dawley rat plasma at 0.03 mg/kg, po qd administered via gavage measured 1 hr post last dose on day 14 by LC-MS/MS analysis", "format": "ADME, organism-based"}, "[11]": {"test_system": "Rattus norvegicus", "assay": "Dose normalized AUC (0 to 24 hrs) in Sprague-Dawley rat at 3 mg/kg, po qd administered via gavage measured on day 1 by LC-MS/MS analysis", "format": "ADME, organism-based", "conditions": "in vivo"}, "[12]": {"test_system": "Rattus norvegicus", "assay": "Dose normalized AUC (0 to 24 hrs) in Sprague-Dawley rat at 1 mg/kg, po qd administered via gavage measured on day 11 by LC-MS/MS analysis", "format": "ADME, organism-based", "conditions": "in vivo"}, "[13]": {"test_system": "Rattus norvegicus", "assay": "Dose normalized AUC (0 to 24 hrs) in Sprague-Dawley rat at 0.3 mg/kg, po qd administered via gavage measured on day 11 by LC-MS/MS analysis", "format": "ADME, organism-based", "conditions": "in vivo"}, "[14]": {"test_system": "Rattus norvegicus", "assay": "Dose normalized AUC (0 to 24 hrs) in Sprague-Dawley rat at 0.03 mg/kg, po qd administered via gavage measured on day 1 by LC-MS/MS analysis", "format": "ADME, organism-based", "conditions": "in vivo"}, "[15]": {"assay": "AUC (0 to 24 hrs) in Sprague-Dawley rat at 1 mg/kg, po qd administered via gavage measured on day 1 by LC-MS/MS analysis", "format": "ADME, organism-based", "parameters": "dose 1 mg/kg, time < 24 hr, route oral", "conditions": "in vivo"}, "[16]": {"assay": "AUC (0 to 24 hrs) in Sprague-Dawley rat at 0.3 mg/kg, po qd administered via gavage measured on day 1 by LC-MS/MS analysis", "format": "ADME, organism-based", "parameters": "dose 0.3 mg/kg, time < 24 hr, route oral", "conditions": "in vivo"}, "[17]": {"assay": "AUC (0 to 24 hrs) in Sprague-Dawley rat at 0.1 mg/kg, po qd administered via gavage measured on day 11 by LC-MS/MS analysis", "format": "ADME, organism-based", "parameters": "time < 24 hr, dose 0.1 mg/kg, route oral", "conditions": "in vivo"}, "[18]": {"assay": "AUC (0 to 24 hrs) in Sprague-Dawley rat at 0.1 mg/kg, po qd administered via gavage measured on day 1 by LC-MS/MS analysis", "format": "ADME, organism-based", "parameters": "time < 24 hr, dose 0.1 mg/kg, route oral", "conditions": "in vivo"}, "[19]": {"assay": "AUC (0 to 24 hrs) in Sprague-Dawley rat at 0.03 mg/kg, po qd administered via gavage measured on day 1 by LC-MS/MS analysis", "format": "ADME, organism-based", "parameters": "time < 24 hr, dose 0.03 mg/kg, route oral", "conditions": "in vivo"}, "[20]": {"assay": "AUC (0 to 24 hrs) in Sprague-Dawley rat at 0.003 mg/kg, po qd administered via gavage measured on day 1 by LC-MS/MS analysis", "format": "ADME, organism-based", "parameters": "time < 24 hr, dose 0.003 mg/kg, route oral", "conditions": "in vivo"}, "[21]": {"assay": "Cmax in Sprague-Dawley rat at 3 mg/kg, po qd administered via gavage measured on day 1 by LC-MS/MS analysis", "format": "ADME, organism-based", "parameters": "dose 3 mg/kg, route oral", "conditions": "in vivo"}, "[22]": {"assay": "Cmax in Sprague-Dawley rat at 1 mg/kg, po qd administered via gavage measured on day 1 by LC-MS/MS analysis", "format": "ADME, organism-based", "parameters": "dose 1 mg/kg, route oral", "conditions": "in vivo"}, "[23]": {"assay": "Cmax in Sprague-Dawley rat at 0.3 mg/kg, po qd administered via gavage measured on day 1 by LC-MS/MS analysis", "format": "ADME, organism-based", "parameters": "dose 0.3 mg/kg, route oral", "conditions": "in vivo"}, "[24]": {"assay": "Cmax in Sprague-Dawley rat at 0.003 mg/kg, po qd administered via gavage measured on day 1 by LC-MS/MS analysis", "format": "ADME, organism-based", "parameters": "dose 0.003 mg/kg, route oral", "conditions": "in vivo"}, "[25]": {"assay": "Protein binding in rat plasma at 0.01 to 0.05 mg/kg, po qd administered via gavage by LC-MS/MS analysis", "format": "ADME, organism-based", "conditions": "read-out: PPB"}, "[26]": {"assay": "Clearance in mouse at 5 mg/kg, iv by LC-MS/MS analysis", "format": "ADME, organism-based", "conditions": "in vivo", "in_short": "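Single IV dose given as a solution. Mouse received 5 mg/kg in 75% PEG300:25% D5W. Dog received 0.5 mg/kg in 20% PEG300, 5% solutol and 75% carbonate buffer pH = 8.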"}, "[27]": {"assay": "Volume of distribution at steady state in dog at 0.5 mg/kg, iv or 2 mg/kg, po administered via gavage by LC-MS/MS analysis", "format": "ADME, organism-based, Canis lupus familiaris", "conditions": "in vivo, read-out: Vdss", "in_short": "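IV dosing used a solution in 75% PEG300:25% D5W for mouse and rat, and a solution in 20% PEG300, 5% solutol, 75% carbonate buffer pH 8 for dog. PO dosing used a suspension in 0.5% methylcellulose, 0.5% Tween80, 99% water for all three species.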"}, "[28]": {"assay": "Protein binding in mouse plasma at 5 mg/kg, iv or 10 mg/kg, po administered via gavage by LC-MS/MS analysis", "format": "ADME, organism-based", "conditions": "read-out: PPB"}, "[29]": {"assay": "Drug uptake in Sprague-Dawley rat liver at 1 mg/kg, po qd administered via gavage measured 7 hrs post last dose on day 14 by LC-MS/MS analysis", "format": "ADME, organism-based", "conditions": "read-out: Drug uptake", "in_short": "as §1"}, "[30]": {"assay": "Drug uptake in Sprague-Dawley rat plasma at 3 mg/kg, po qd administered via gavage measured 7 hrs post last dose on day 14 by LC-MS/MS analysis", "format": "ADME, organism-based"}, "[31]": {"assay": "AUC in rat at 1 mg/kg, po administered via gavage by LC-MS/MS analysis", "format": "ADME, organism-based", "conditions": "in vivo", "in_short": "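Single oral dose given as a suspension in 0.5% methylcellulose, 0.5% Tween80 and 99% water. Doses were 10 mg/kg in mouse, 1 mg/kg in rat and 2 mg/kg in dog.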"}, "[32]": {"test_system": "Mus musculus", "assay": "Drug metabolism in mouse assessed as taurine conjugated metabolite formation at 5 mg/kg, iv or 10 mg/kg, po administered via gavage by LC-MS/MS analysis", "format": "ADME, organism-based", "conditions": "in vivo"}}, "note": "Active and inactive are the calls of the source. No cut-off for these calls is given here."}
{"smiles": "O=C(O)c1cc(F)c2nc(N3C4CCC3CC(OCc3c(-c5ccccc5OC(F)(F)F)noc3C3CC3)C4)sc2c1", "note": "(configuration not stated)", "values": [{"measurement": "bioavailability", "setting": "[1]", "result": 20, "unit": "%"}, {"measurement": "Activity", "setting": "[2]", "result": "Dose-dependent effect"}, {"measurement": "Activity", "setting": "[3]", "result": "Active"}, {"measurement": "Activity", "setting": "[4]", "result": "Active"}, {"measurement": "ED50", "setting": "[5]", "result": 0.05, "unit": "mg/kg"}, {"measurement": "concentration at 7 h", "setting": "[6]", "result": 4.89, "unit": "nM"}, {"measurement": "concentration at 1 h", "setting": "[7]", "result": 27.4, "unit": "nM"}, {"measurement": "concentration at 1 h", "setting": "[8]", "result": 3.95, "unit": "nM"}, {"measurement": "concentration at 7 h", "setting": "[9]", "result": 9.74, "unit": "nM"}, {"measurement": "concentration at 1 h", "setting": "[10]", "result": 1.29, "unit": "nM"}, {"measurement": "AUC/dose", "setting": "[11]", "result": 448, "unit": "nM·h"}, {"measurement": "AUC/dose", "setting": "[12]", "result": 562, "unit": "nM·h"}, {"measurement": "AUC/dose", "setting": "[13]", "result": 633, "unit": "nM·h"}, {"measurement": "AUC/dose", "setting": "[14]", "result": 503, "unit": "nM·h"}, {"measurement": "AUC(0-t) at 24 h", "setting": "[15]", "result": 0.461, "unit": "µM·h"}, {"measurement": "AUC(0-t) at 24 h", "setting": "[16]", "result": 0.117, "unit": "µM·h"}, {"measurement": "AUC at 24 h", "setting": "[17]", "result": 0.08, "unit": "µM·h"}, {"measurement": "AUC(0-t) at 24 h", "setting": "[18]", "result": 0.041, "unit": "µM·h"}, {"measurement": "AUC(0-t) at 24 h", "setting": "[19]", "result": 0.015, "unit": "µM·h"}, {"measurement": "AUC(0-t) at 24 h", "setting": "[20]", "result": 0.002, "unit": "µM·h"}, {"measurement": "Cmax", "setting": "[21]", "result": 172, "unit": "nM"}, {"measurement": "Cmax", "setting": "[22]", "result": 39.3, "unit": "nM"}, {"measurement": "Cmax", "setting": "[23]", "result": 13.5, "unit": "nM"}, {"measurement": "Cmax", "setting": "[24]", "result": 0.15, "unit": "nM"}, {"measurement": "fraction unbound", "setting": "[25]", "result": 0.001}, {"measurement": "clearance", "setting": "[26]", "result": 5.3, "unit": "mL/min/kg"}, {"measurement": "Vd", "setting": "[27]", "result": 0.46, "unit": "L/kg"}, {"measurement": "fraction unbound", "setting": "[28]", "result": 0.001}, {"measurement": "concentration at 7 h", "setting": "[29]", "result": 230, "unit": "nM"}, {"measurement": "concentration at 7 h", "setting": "[30]", "result": 115, "unit": "nM"}, {"measurement": "AUC", "setting": "[31]", "result": 0.307, "unit": "µM·h"}, {"measurement": "Drug metabolism", "setting": "[32]", "result": "Metabolite_Notdetected"}]}
